Experimental data reported in ChEMBL document CHEMBL2375313, “Synthesis, in vitro antitumor evaluation and DNA-binding study of novel tetrahydroquinolines and some derived tricyclic and tetracyclic ring systems” (Eur J Med Chem, 2013).
Values after ≈ are worked out from the molar mass of the structure shown. Active and inactive are the calls of the source. The calls are words filed in the database; no cut-off is given here.

Tests used:
[1] = system: HT-29; experiment: Cytotoxicity against human HT-29 cells assessed as growth inhibition at 10 uM after 48 hrs by sulphorhodamine B assay; assay type: functional; details: HT-29, 48 h, read-out: GI
Method in brief: (§1)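 NCI-60 one-dose screen per the NCI Drug Evaluation Branch protocol. Cells given a single 10 µM concentration with 48 h continuous exposure. Growth estimated by sulphorhodamine B protein assay. Result expressed as percentage growth inhibition relative to untreated growth.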

[2] = system: K562; experiment: Cytotoxicity against human K562 cells assessed as growth inhibition at 10 uM after 48 hrs by sulphorhodamine B assay; assay type: functional; details: K562, 48 h, read-out: GI; method in brief: as §1
[3] = system: SK-MEL-2; experiment: Cytotoxicity against human SK-MEL-2 cells assessed as growth inhibition at 10 uM after 48 hrs by sulphorhodamine B assay; assay type: functional; details: SK-MEL-2, 48 h, read-out: GI; method in brief: as §1
[4] = system: SNB-19; experiment: Cytotoxicity against human SNB19 cells assessed as growth inhibition at 10 uM after 48 hrs by sulphorhodamine B assay; assay type: functional; details: SNB-19, 48 h, read-out: GI; method in brief: as §1
[5] = system: CAKI-1; experiment: Cytotoxicity against human Caki1 cells assessed as growth inhibition at 10 uM after 48 hrs by sulphorhodamine B assay; assay type: functional; details: CAKI-1, 48 h, read-out: GI; method in brief: as §1
[6] = system: CCRF-CEM; experiment: Cytotoxicity against human CCRF-CEM cells assessed as growth inhibition at 10 uM after 48 hrs by sulphorhodamine B assay; assay type: functional; details: read-out: GI; method in brief: as §1
[7] = system: SK-OV-3; experiment: Cytotoxicity against human SKOV3 cells assessed as growth inhibition at 10 uM after 48 hrs by sulphorhodamine B assay; assay type: functional; details: SK-OV-3, 48 h, read-out: GI; method in brief: as §1
[8] = system: HOP-92; experiment: Cytotoxicity against human HOP92 cells assessed as growth inhibition at 10 uM after 48 hrs by sulphorhodamine B assay; assay type: functional; details: HOP-92, 48 h, read-out: GI; method in brief: as §1
[9] = system: UO-31; experiment: Cytotoxicity against human UO31 cells assessed as growth inhibition at 10 uM after 48 hrs by sulphorhodamine B assay; assay type: functional; details: UO-31, 48 h, read-out: GI; method in brief: as §1
[10] = system: DU-145; experiment: Cytotoxicity against human DU145 cells assessed as growth inhibition at 10 uM after 48 hrs by sulphorhodamine B assay; assay type: functional; details: DU-145, 48 h, read-out: GI; method in brief: as §1
[11] = system: T47D; experiment: Cytotoxicity against human T47D cells assessed as growth inhibition at 10 uM after 48 hrs by sulphorhodamine B assay; assay type: functional; details: read-out: GI; method in brief: as §1
[12] = system: Hs-578T; experiment: Cytotoxicity against human Hs578T cells assessed as growth inhibition at 10 uM after 48 hrs by sulphorhodamine B assay; assay type: functional; details: read-out: GI; method in brief: as §1
[13] = system: IGROV-1; experiment: Cytotoxicity against human IGROV1 cells assessed as growth inhibition at 10 uM after 48 hrs by sulphorhodamine B assay; assay type: functional; details: IGROV-1, 48 h, read-out: GI; method in brief: as §1
[14] = system: MOLT-4; experiment: Cytotoxicity against human MOLT4 cells assessed as growth inhibition at 10 uM after 48 hrs by sulphorhodamine B assay; assay type: functional; details: MOLT-4, 48 h, read-out: GI; method in brief: as §1
[15] = system: SF-268; experiment: Cytotoxicity against human SF268 cells assessed as growth inhibition at 10 uM after 48 hrs by sulphorhodamine B assay; assay type: functional; details: SF-268, 48 h, read-out: GI; method in brief: as §1
[16] = Binding affinity to DNA (unknown origin) at 5 mg/mL by RP-TLC plate analysis
Method in brief: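 Reversed-phase C18 TLC plates pre-developed in methanol/water 8:2. Compound spotted at origin (5 mg/mL in methanol), then DNA (1 mg/mL in water/methanol 8:2) applied at the same spot. Plates developed in the same eluent; DNA located by anisaldehyde spray (blue). Ethidium bromide as positive control.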

[17] = system: A498; experiment: Cytotoxicity against human A498 cells assessed as growth inhibition at 10 uM after 48 hrs by sulphorhodamine B assay; assay type: functional; details: A498, 48 h, read-out: GI; method in brief: as §1
[18] = system: NCI-H522; experiment: Cytotoxicity against human NCI-H522 cells assessed as growth inhibition at 10 uM after 48 hrs by sulphorhodamine B assay; assay type: functional; details: NCI-H522, 48 h, read-out: GI; method in brief: as §1
[19] = system: PC-3; experiment: Cytotoxicity against human PC3 cells assessed as growth inhibition at 10 uM after 48 hrs by sulphorhodamine B assay; assay type: functional; details: PC-3, 48 h, read-out: GI; method in brief: as §1
[20] = system: RXF 393; experiment: Cytotoxicity against human RXF393 cells assessed as growth inhibition at 10 uM after 48 hrs by sulphorhodamine B assay; assay type: functional; details: RXF 393, 48 h, read-out: GI; method in brief: as §1
[21] = system: NCI/ADR-RES; experiment: Cytotoxicity against human NCI/ADR-RES cells assessed as growth inhibition at 10 uM after 48 hrs by sulphorhodamine B assay; assay type: functional; details: read-out: GI; method in brief: as §1
[22] = system: U-251; experiment: Cytotoxicity against human U251 cells assessed as growth inhibition at 10 uM after 48 hrs by sulphorhodamine B assay; assay type: functional; details: U-251, 48 h, read-out: GI; method in brief: as §1
[23] = system: SF-295; experiment: Cytotoxicity against human SF295 cells assessed as growth inhibition at 10 uM after 48 hrs by sulphorhodamine B assay; assay type: functional; details: SF-295, 48 h, read-out: GI; method in brief: as §1
[24] = system: A549; experiment: Cytotoxicity against human A549 cells assessed as growth inhibition at 10 uM after 48 hrs by sulphorhodamine B assay; assay type: functional; details: A549, 48 h, read-out: GI; method in brief: as §1
[25] = system: ACHN; experiment: Cytotoxicity against human ACHN cells assessed as growth inhibition at 10 uM after 48 hrs by sulphorhodamine B assay; assay type: functional; details: read-out: GI; method in brief: as §1
[26] = system: OVCAR-4; experiment: Cytotoxicity against human OVCAR4 cells assessed as growth inhibition at 10 uM after 48 hrs by sulphorhodamine B assay; assay type: functional; details: OVCAR-4, 48 h, read-out: GI; method in brief: as §1
[27] = system: RPMI-8226; experiment: Cytotoxicity against human RPMI8226 cells assessed as growth inhibition at 10 uM after 48 hrs by sulphorhodamine B assay; assay type: functional; details: RPMI-8226, 48 h, read-out: GI; method in brief: as §1
[28] = system: M14; experiment: Cytotoxicity against human M14 cells assessed as growth inhibition at 10 uM after 48 hrs by sulphorhodamine B assay; assay type: functional; details: M14, 48 h, read-out: GI; method in brief: as §1
[29] = system: SR; experiment: Cytotoxicity against human SR cells assessed as growth inhibition at 10 uM after 48 hrs by sulphorhodamine B assay; assay type: functional; details: read-out: GI; method in brief: as §1
[30] = system: HCT-116; experiment: Cytotoxicity against human HCT116 cells assessed as growth inhibition at 10 uM after 48 hrs by sulphorhodamine B assay; assay type: functional; details: HCT-116, 48 h, read-out: GI; method in brief: as §1
[31] = system: SNB-75; experiment: Cytotoxicity against human SNB75 cells assessed as growth inhibition at 10 uM after 48 hrs by sulphorhodamine B assay; assay type: functional; details: SNB-75, 48 h, read-out: GI; method in brief: as §1
[32] = system: OVCAR-5; experiment: Cytotoxicity against human OVCAR5 cells assessed as growth inhibition at 10 uM after 48 hrs by sulphorhodamine B assay; assay type: functional; details: OVCAR-5, 48 h, read-out: GI; method in brief: as §1
[33] = system: SK-MEL-5; experiment: Cytotoxicity against human SK-MEL-5 cells assessed as growth inhibition at 10 uM after 48 hrs by sulphorhodamine B assay; assay type: functional; details: SK-MEL-5, 48 h, read-out: GI; method in brief: as §1
[34] = Cytotoxicity against human EKVX cells assessed as growth inhibition at 10 uM after 48 hrs by sulphorhodamine B assay; assay type: functional; details: read-out: GI; method in brief: as §1
[35] = system: MDA-MB-435; experiment: Cytotoxicity against human MDA-MB-435 cells assessed as growth inhibition at 10 uM after 48 hrs by sulphorhodamine B assay; assay type: functional; details: MDA-MB-435, 48 h, read-out: GI; method in brief: as §1
[36] = system: HCT-15; experiment: Cytotoxicity against human HCT15 cells assessed as growth inhibition at 10 uM after 48 hrs by sulphorhodamine B assay; assay type: functional; details: HCT-15, 48 h, read-out: GI; method in brief: as §1
[37] = system: MCF7; experiment: Cytotoxicity against human MCF7 cells assessed as growth inhibition at 10 uM after 48 hrs by sulphorhodamine B assay; assay type: functional; details: MCF7, 48 h, read-out: GI; method in brief: as §1
[38] = system: NCI-H23; experiment: Cytotoxicity against human NCI-H23 cells assessed as growth inhibition at 10 uM after 48 hrs by sulphorhodamine B assay; assay type: functional; details: NCI-H23, 48 h, read-out: GI; method in brief: as §1
[39] = system: LOX IMVI; experiment: Cytotoxicity against human LOXIMVI cells assessed as growth inhibition at 10 uM after 48 hrs by sulphorhodamine B assay; assay type: functional; details: read-out: GI; method in brief: as §1
[40] = system: UACC-62; experiment: Cytotoxicity against human UACC62 cells assessed as growth inhibition at 10 uM after 48 hrs by sulphorhodamine B assay; assay type: functional; details: UACC-62, 48 h, read-out: GI; method in brief: as §1
[41] = Displacement of methyl green from DNA (unknown origin) after 24 hrs
Method in brief: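 DNA-methyl green complex was stirred in 0.05 M Tris-HCl pH 7.5 with 7.5 mmol MgSO4 at 37 °C for 24 h. Compound was dried down from EtOH in tubes and the DNA-methyl green solution added. A630 was read initially and after 24 h dark incubation at room temperature, corrected and normalized to untreated complex. IC50 is the concentration giving a 50% absorbance decrease; mean ± SD, n = 6.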

[42] = system: HL-60(TB); experiment: Cytotoxicity against human HL-60(TB) cells assessed as growth inhibition at 10 uM after 48 hrs by sulphorhodamine B assay; assay type: functional; details: HL-60, 48 h, read-out: GI
Method in brief: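 NCI-60 one-dose primary screen run to the Drug Evaluation Branch protocol. Cells are exposed to a single 10 µM concentration for 48 h continuously, and growth is read by SRB protein assay. Data are reported as percent growth of treated cells, expressed as % growth inhibition.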

CC1CCCc2c1nc1[nH]c(=S)n(-c3ccccc3)c(=N)c1c2-c1ccc(Cl)cc1 (configuration not stated)
inhibition of growth at 10 µM [1]: < 10%
inhibition of growth at 10 µM [2]: 28.5%
inhibition of growth at 10 µM [3]: 11.3%
inhibition of growth at 10 µM [4]: < 10%
inhibition of growth at 10 µM [5]: < 10%
inhibition of growth at 10 µM [6]: 20.7%
inhibition of growth at 10 µM [7]: 10.4%
inhibition of growth at 10 µM [8]: 26.2%
inhibition of growth at 10 µM [9]: 44.4%
inhibition of growth at 10 µM [10]: 13%
inhibition of growth at 10 µM [11]: 50%
inhibition of growth at 10 µM [12]: < 10%
inhibition of growth at 10 µM [13]: 33.3%
inhibition of growth at 10 µM [14]: 40%
inhibition of growth at 10 µM [15]: < 10%
Activity [16]: Active
inhibition of growth at 10 µM [17]: 25.2%
inhibition of growth at 10 µM [18]: 31%
inhibition of growth at 10 µM [19]: 21%
inhibition of growth at 10 µM [20]: 17.8%
inhibition of growth at 10 µM [21]: 11.4%
inhibition of growth at 10 µM [22]: 15.2%
inhibition of growth at 10 µM [23]: 12.8%
inhibition of growth at 10 µM [24]: 18.9%
inhibition of growth at 10 µM [25]: 11.3%
inhibition of growth at 10 µM [26]: 14.5%
inhibition of growth at 10 µM [27]: 66%
inhibition of growth at 10 µM [28]: 17.3%
inhibition of growth at 10 µM [29]: < 10%
inhibition of growth at 10 µM [30]: 34%
inhibition of growth at 10 µM [31]: 13.9%
inhibition of growth at 10 µM [32]: 14.3%
inhibition of growth at 10 µM [33]: 12%
inhibition of growth at 10 µM [34]: 31%
inhibition of growth at 10 µM [35]: < 10%
inhibition of growth at 10 µM [36]: 10%
inhibition of growth at 10 µM [37]: < 10%
inhibition of growth at 10 µM [38]: 11.5%
inhibition of growth at 10 µM [39]: 13.1%
inhibition of growth at 10 µM [40]: 25.3%
IC50 [41]: 0.097 µg/mL (≈ 0.224 µM)
inhibition of growth at 10 µM [42]: 24.2%
